Experimental data from ChEMBL document CHEMBL4138126, “Synthesis, antiproliferative, anti-tubulin activity, and docking study of new 1,2,4-triazoles as potential combretastatin analogues” (Eur J Med Chem, 2017).

How the values were obtained:
[1] = tested on: UO-31; test: Growth inhibition of human UO31 cells assessed as cell growth at 10 uM after 48 hrs by sulforhodamine B assay; type: functional; settings: UO-31, 48 h, read-out: Activity
Method in brief: (§1)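 NCI 60-cell-line panel from nine tumour types (leukaemia, lung, colon, CNS, melanoma, ovarian, renal, prostate, breast). Each compound was added at one single concentration, and cultures were incubated for 48 h. Results are reported as percent growth inhibition.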

[2] = tested on: SK-MEL-28; test: Growth inhibition of human SK-MEL-28 cells assessed as cell growth at 10 uM after 48 hrs by sulforhodamine B assay; type: functional; settings: SK-MEL-28, 48 h, read-out: Activity
Method in brief: (§2)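 NCI 60-cell-line panel screen (nine cancer types). Compounds added at single concentration 10^-5 M, cultures incubated 48 h; growth inhibition percentages reported.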

[3] = tested on: HepG2; test: Cytotoxicity in human HepG2 cells assessed as reduction in cell viability incubated for 48 hrs by MTT assay; type: functional, cell-based; settings: HepG2, 48 h
Method in brief: (§3)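 HepG2 and HL60 (ATCC) grown in DMEM with 10% FBS, 2 mM L-glutamine, penicillin/streptomycin, amphotericin B at 37 °C, 5% CO2. Samples dissolved in DMSO, diluted thousandfold in assay. Cells seeded in serum-free medium, treated with serial concentrations 48 h; MTT 4 h, formazan dissolved in acidified isopropanol, A570. Triplicates averaged; viability relative to untreated/vehicle control.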

[4] = tested on: K562; test: Growth inhibition of human K562 cells assessed as cell growth at 10 uM after 48 hrs by sulforhodamine B assay; type: functional; settings: K562, 48 h, read-out: Activity; method in brief: as §2
[5] = tested on: NCI-H522; test: Growth inhibition of human NCI-H522 cells assessed as cell growth at 10 uM after 48 hrs by sulforhodamine B assay; type: functional; settings: NCI-H522, 48 h, read-out: Activity; method in brief: as §2
[6] = tested on: HCC 2998; test: Growth inhibition of human HCC2998 cells assessed as cell growth at 10 uM after 48 hrs by sulforhodamine B assay; type: functional; settings: HCC 2998, 48 h, read-out: Activity; method in brief: as §2
[7] = tested on: SN12C; test: Growth inhibition of human SN12C cells assessed as cell growth at 10 uM after 48 hrs by sulforhodamine B assay; type: functional; settings: read-out: Activity; method in brief: as §1
[8] = tested on: SF-539; test: Growth inhibition of human SF539 cells assessed as cell growth at 10 uM after 48 hrs by sulforhodamine B assay; type: functional; settings: SF-539, 48 h, read-out: Activity; method in brief: as §2
[9] = tested on: UACC-62; test: Growth inhibition of human UACC62 cells assessed as cell growth at 10 uM after 48 hrs by sulforhodamine B assay; type: functional; settings: UACC-62, 48 h, read-out: Activity; method in brief: as §1
[10] = tested on: PC-3; test: Growth inhibition of human PC3 cells assessed as cell growth at 10 uM after 48 hrs by sulforhodamine B assay; type: functional; settings: PC-3, 48 h, read-out: Activity; method in brief: as §2
[11] = tested on: SR; test: Growth inhibition of human SR cells assessed as cell growth at 10 uM after 48 hrs by sulforhodamine B assay; type: functional; settings: read-out: Activity; method in brief: as §1
[12] = tested on: SF-295; test: Growth inhibition of human SF295 cells assessed as cell growth at 10 uM after 48 hrs by sulforhodamine B assay; type: functional; settings: SF-295, 48 h, read-out: Activity; method in brief: as §2
[13] = tested on: MDA-MB-468; test: Growth inhibition of human MDA-MB-468 cells assessed as cell growth at 10 uM after 48 hrs by sulforhodamine B assay; type: functional; settings: MDA-MB-468, 48 h, read-out: Activity; method in brief: as §2
[14] = tested on: TK-10; test: Growth inhibition of human TK10 cells assessed as cell growth at 10 uM after 48 hrs by sulforhodamine B assay; type: functional; settings: TK-10, 48 h, read-out: Activity; method in brief: as §1
[15] = tested on: A498; test: Growth inhibition of human A498 cells assessed as cell growth at 10 uM after 48 hrs by sulforhodamine B assay; type: functional; settings: A498, 48 h, read-out: Activity; method in brief: as §2
[16] = tested on: OVCAR-3; test: Growth inhibition of human OVCAR3 cells assessed as cell growth at 10 uM after 48 hrs by sulforhodamine B assay; type: functional; settings: OVCAR-3, 48 h, read-out: Activity; method in brief: as §2
[17] = tested on: SK-MEL-5; test: Growth inhibition of human SK-MEL-5 cells assessed as cell growth at 10 uM after 48 hrs by sulforhodamine B assay; type: functional; settings: SK-MEL-5, 48 h, read-out: Activity; method in brief: as §2
[18] = tested on: OVCAR-8; test: Growth inhibition of human OVCAR8 cells assessed as cell growth at 10 uM after 48 hrs by sulforhodamine B assay; type: functional; settings: OVCAR-8, 48 h, read-out: Activity; method in brief: as §2
[19] = tested on: BT-549; test: Growth inhibition of human BT549 cells assessed as cell growth at 10 uM after 48 hrs by sulforhodamine B assay; type: functional; settings: BT-549, 48 h, read-out: Activity; method in brief: as §2
[20] = tested on: SK-MEL-2; test: Growth inhibition of human SK-MEL-2 cells assessed as cell growth at 10 uM after 48 hrs by sulforhodamine B assay; type: functional; settings: SK-MEL-2, 48 h, read-out: Activity; method in brief: as §2
[21] = tested on: HL-60(TB); test: Growth inhibition of human HL-60(TB) cells assessed as cell growth at 10 uM after 48 hrs by sulforhodamine B assay; type: functional; settings: HL-60, 48 h, read-out: Activity
Method in brief: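 Screened by the NCI in its 60-cell-line panel covering nine cancer types, including leukemia. Compounds were added at a single concentration, and the cultures were incubated for 48 h. Results are reported as percent growth inhibition.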

[22] = tested on: HL-60; test: Cytotoxicity in human HL60 cells assessed as reduction in cell viability incubated for 48 hrs by MTT assay; type: functional, cell-based; settings: HL-60, 48 h; method in brief: as §3
[23] = tested on: HCT-15; test: Growth inhibition of human HCT15 cells assessed as cell growth at 10 uM after 48 hrs by sulforhodamine B assay; type: functional; settings: HCT-15, 48 h, read-out: Activity; method in brief: as §2
[24] = tested on: SK-OV-3; test: Growth inhibition of human SKOV3 cells assessed as cell growth at 10 uM after 48 hrs by sulforhodamine B assay; type: functional; settings: SK-OV-3, 48 h, read-out: Activity; method in brief: as §2
[25] = tested on: HCT-116; test: Growth inhibition of human HCT116 cells assessed as cell growth at 10 uM after 48 hrs by sulforhodamine B assay; type: functional; settings: HCT-116, 48 h, read-out: Activity; method in brief: as §2
[26] = tested on: UACC-257; test: Growth inhibition of human UACC257 cells assessed as cell growth at 10 uM after 48 hrs by sulforhodamine B assay; type: functional; settings: UACC-257, 48 h, read-out: Activity; method in brief: as §1
[27] = tested on: CAKI-1; test: Growth inhibition of human CAKI-1 cells assessed as cell growth at 10 uM after 48 hrs by sulforhodamine B assay; type: functional; settings: CAKI-1, 48 h, read-out: Activity; method in brief: as §2

SMILES | growth at 10 µM [1] [%] | IC50 [3] [µM] | growth at 10 µM [5] [%] | growth at 10 µM [8] [%] | growth at 10 µM [10] [%] | growth at 10 µM [11] [%] | growth at 10 µM [12] [%] | growth at 10 µM [13] [%] | growth at 10 µM [14] [%] | growth at 10 µM [15] [%] | growth at 10 µM [16] [%] | growth at 10 µM [18] [%] | growth at 10 µM [19] [%] | growth at 10 µM [20] [%] | growth at 10 µM [21] [%] | IC50 [22] [µM] | growth at 10 µM [23] [%] | growth at 10 µM [24] [%] | growth at 10 µM [25] [%] | growth at 10 µM [26] [%] | other results
CCOc1ccc(-n2nc(C(=O)NCc3cccc(OC)c3)nc2-c2cc(OC)c(OC)c(OC)c2)cc1 | 44.3 | 1.9 | 58.7 | 88.9 | 78.4 | 72.5 | 90.3 | 87.7 | 87.8 | 98.1 | 93.5 | 94.3 | 92.6 | 90 | 91 | 98.8 | 90 | 85.8 | 96 | – | growth at 10 µM [2]: 109%; growth at 10 µM [4]: 88.5%; growth at 10 µM [6]: 102%; growth at 10 µM [7]: 96.5%; growth at 10 µM [9]: 82.9%; growth at 10 µM [17]: 92.2%
CCOc1ccc(-n2nc(C(=O)Nc3ccc(F)c(F)c3)nc2-c2cc(OC)c(OC)c(OC)c2)cc1 | 42.6 | 31.8 | 61.1 | 96.6 | 47.1 | 64 | 60.5 | 98.6 | 87.4 | 68.9 | 61 | 42.2 | 65.5 | 78.4 | 89 | 17.1 | 63.8 | 85.2 | 51.2 | 89.4 | growth at 10 µM [27]: 68.5%
CCOc1ccc(-n2nc(C(=O)Nc3cc(F)cc(F)c3)nc2-c2cc(OC)c(OC)c(OC)c2)cc1 | 53.5 | 36.5 | 61.6 | 82.4 | 69.9 | 61.8 | 84.6 | 77 | 96.9 | 56 | 93.6 | 84.6 | 101 | 92.9 | 96.1 | > 100 | 77.9 | 93 | 95.2 | 90.4 | growth at 10 µM [27]: 68.8%
COc1cccc(-n2nc(C(=O)NCc3ccccc3C)nc2-c2cc(OC)c(OC)c(OC)c2)c1 | 35.9 | 3.85 | 60.8 | 87.7 | 83.2 | 65.8 | 76.1 | 90.1 | 73.2 | 95.9 | 81 | 87.3 | 86.2 | 78.1 | 89 | 89.4 | 74.3 | 87.7 | 85.2 | – | growth at 10 µM [2]: 107%; growth at 10 µM [4]: 90.8%; growth at 10 µM [6]: 96%; growth at 10 µM [7]: 91.7%; growth at 10 µM [9]: 72.5%; growth at 10 µM [17]: 86.8%
CCOc1ccc(-n2nc(C(=O)Nc3cc(OC)c(OC)c(OC)c3)nc2-c2cc(OC)c(OC)c(OC)c2)cc1 | 52.6 | 37.8 | 65.9 | 87.8 | 70.2 | 40.7 | 95.9 | 82 | 104 | 67.3 | 86.9 | 74 | 91.5 | 85.6 | 98.2 | > 100 | 82.1 | 99.7 | 75.8 | 93.1 | growth at 10 µM [27]: 77.4%
CCOc1ccc(-n2nc(C(=O)Nc3ccc(OC)c(O)c3)nc2-c2cc(OC)c(OC)c(OC)c2)cc1 | 56 | 13.7 | 70.3 | 96.2 | 72 | 68.5 | 108 | 101 | 107 | 111 | 97.8 | 78.7 | 103 | 96 | 94.3 | > 100 | 97.2 | 112 | 96.7 | 90.8 | growth at 10 µM [27]: 86.1%
